Laboratory results published in article PMC2233693 (The Journal of General Physiology, 2000).
Residue numbers refer to the chain shown, from its start. Like-named read-outs stand apart in the source and are kept apart here. Blank lines part the entries; values can stand above or below the compound they belong to.

Experiments:
Assay type in all cases: biochemical
[1] = molecular target: T1, wild-type bovine olfactory CNG channel (α3 subunit) (Bos taurus, UniProt Q03041); test: External Ca2+ blockage of single-channel current, outside-out patches; details: for effect on single-channel current: 5 μM cGMP; for n (single-channel Ca2+ blockage): Fig. 7 patch
T1 sequence (Q03041 1-663): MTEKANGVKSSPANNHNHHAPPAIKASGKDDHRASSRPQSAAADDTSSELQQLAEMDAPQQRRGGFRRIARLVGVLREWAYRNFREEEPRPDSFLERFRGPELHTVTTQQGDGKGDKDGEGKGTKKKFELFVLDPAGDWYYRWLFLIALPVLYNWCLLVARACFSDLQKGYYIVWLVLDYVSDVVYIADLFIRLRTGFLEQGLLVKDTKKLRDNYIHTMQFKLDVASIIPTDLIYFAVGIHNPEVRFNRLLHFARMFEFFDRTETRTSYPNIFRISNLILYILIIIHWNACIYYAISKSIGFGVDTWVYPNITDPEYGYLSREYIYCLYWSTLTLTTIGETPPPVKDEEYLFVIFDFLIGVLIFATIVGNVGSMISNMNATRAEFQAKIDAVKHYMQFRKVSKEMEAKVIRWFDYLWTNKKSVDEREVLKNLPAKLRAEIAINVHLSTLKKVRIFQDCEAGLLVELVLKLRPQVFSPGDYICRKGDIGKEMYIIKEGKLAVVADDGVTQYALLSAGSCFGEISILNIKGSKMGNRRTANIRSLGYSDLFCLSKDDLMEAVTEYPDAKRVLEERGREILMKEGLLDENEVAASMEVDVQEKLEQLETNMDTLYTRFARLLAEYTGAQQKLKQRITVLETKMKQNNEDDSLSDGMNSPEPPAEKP
Outline: (§1)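 Outside-out oocyte patches with cGMP in the pipette (wild-type 5 μM, E340G 1 mM) and increasing external Ca2+. Single-channel currents at +80 and −80 mV, filtered at 2 kHz, sampled at 10 kHz. Amplitudes from all-points histograms (30 s) fitted with summed Gaussians, normalised to divalent-free current, Hill-fitted for Ki and n. Two further patches per channel type.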

[2] = molecular target: T2, E340G mutant bovine olfactory CNG channel (Bos taurus, UniProt Q03041, E340G); test: as above; details: for n (single-channel Ca2+ blockage): Fig. 7 patch
T2 sequence (Q03041 1-663 E340G): T1 sequence (Q03041 1-663) with E340G
Outline: as §1

[3] = molecular target: T2, E340G mutant bovine olfactory CNG channel
[4] = molecular target: T3, E340D mutant bovine olfactory CNG channel (Bos taurus, UniProt Q03041, E340D)
T3 sequence (Q03041 1-663 E340D): T1 sequence (Q03041 1-663) with E340D

[5] = molecular target: T2, E340G mutant bovine olfactory CNG channel; remark: listed apart in the source
[6] = molecular target: T1, wild-type bovine olfactory CNG channel (α3 subunit); details: cGMP
[7] = read-out: K 1/2,cG, −80 mV, single patch, Fig. 1 fit
[8] = −80 mV, single patch, Fig. 1 fit

effect on single-channel current ([1]; 50 μM external Ca2+, −80 mV): partial blockage | effect on single-channel current ([1]; 1 mM external Ca2+, −80 mV): no current was detected | n (single-channel Ca2+ blockage) ([1]; +80 mV): 1 | n (single-channel Ca2+ blockage) ([1]; −80 mV): 1.1 | effect on single-channel amplitude ([2]; 1 or even 10 mM external Ca2+, 1 mM cGMP): only slightly reduced | n (single-channel Ca2+ blockage) ([2]; +80 mV): 0.7 | n (single-channel Ca2+ blockage) ([2]; −80 mV): 0.8 | effect of external Ca2+ on K 1/2 for cAMP or cGMP ([3]; 1 mM Ca2+ in the patch pipette): did not significantly affect K 1/2
SMILES: [Ca+2] [Ca^2+]

n(−80 mV), Hill coefficient ([4]; cGMP): 2.6 ± 0.4 | I(−80 mV)/I(+80 mV) ([4]; cGMP-gated current): 1.30 ± 0.10 | EC50 ([4]; read-out: K 1/2, cGMP, +80 mV): 4.8 ± 1.1 µM | EC50 ([4]; read-out: K 1/2, cGMP, −80 mV): 4.9 ± 1.1 µM | EC50 [4, 7]: 4.5 µM | n cG [4, 8]: 2.7 | n(−80 mV), Hill coefficient ([3]; cGMP): 1.8 ± 0.4 | I(−80 mV)/I(+80 mV) ([3]; cGMP-gated current): 0.79 ± 0.09 | EC50 ([3]; read-out: K 1/2, cGMP, +80 mV): 13 ± 1.5 µM | EC50 ([3]; read-out: K 1/2, cGMP, −80 mV): 15 ± 1.6 µM | EC50 [3, 7]: 18.5 µM | n cG [3, 8]: 1.6 | P max (+80 mV) ([5]; cGMP): 0.77 ± 0.08 | P max (−80 mV) ([5]; cGMP): 0.79 ± 0.06 | L, equilibrium gating constant ([5]; cGMP, allosteric model fit, mean ± SD): 5.2 ± 1.3 | EC50 ([5]; read-out: K 1/2 (single-channel open probability), cGMP, −80 mV, average): 14 ± 5 µM | EC50 ([5]; read-out: K 1/2,cG, −80 mV, single patch, Fig. 2 fit): 11.6 µM | P max (+80 mV) [6]: 0.993 ± 0.004 | P max (−80 mV) [6]: 0.996 ± 0.001 | L, equilibrium gating constant ([6]; allosteric model fit, mean ± SD): 334 ± 82
SMILES: Nc1nc2c(ncn2[C@@H]2O[C@@H]3COP(=O)(O)O[C@H]3[C@H]2O)c(=O)[nH]1 [cGMP]
